# Laboratory results reported in ChEMBL document CHEMBL1148254, “Lead discovery of quinoxalinediones as an inhibitor of dipeptidyl peptidase-IV (DPP-IV) by high-throughput screening” (Bioorg Med Chem Lett, 2004).
# Biological target: Dipeptidyl peptidase 4 (Rattus norvegicus) (UniProt P14740)
# Test: Inhibitory activity against Dipeptidylpeptidase IV in rat
# Parameters: concentration or dose not given beside the values
# Conditions: concentration not given here
# In short: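 Rat plasma was the enzyme source, incubated with Ala-Pro-AFC substrate (40) at room temperature, pH 7.8, for 1 h with or without test compound (20). Compounds were dissolved in DMSO, giving 5% DMSO in the assay mixture. Released AFC was read by fluorescence at 360 nm excitation and 485 nm emission, and a reference inhibitor was included.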
# Dipeptidyl peptidase 4 (Rattus norvegicus), sequence (P14740 whole entry, looked up): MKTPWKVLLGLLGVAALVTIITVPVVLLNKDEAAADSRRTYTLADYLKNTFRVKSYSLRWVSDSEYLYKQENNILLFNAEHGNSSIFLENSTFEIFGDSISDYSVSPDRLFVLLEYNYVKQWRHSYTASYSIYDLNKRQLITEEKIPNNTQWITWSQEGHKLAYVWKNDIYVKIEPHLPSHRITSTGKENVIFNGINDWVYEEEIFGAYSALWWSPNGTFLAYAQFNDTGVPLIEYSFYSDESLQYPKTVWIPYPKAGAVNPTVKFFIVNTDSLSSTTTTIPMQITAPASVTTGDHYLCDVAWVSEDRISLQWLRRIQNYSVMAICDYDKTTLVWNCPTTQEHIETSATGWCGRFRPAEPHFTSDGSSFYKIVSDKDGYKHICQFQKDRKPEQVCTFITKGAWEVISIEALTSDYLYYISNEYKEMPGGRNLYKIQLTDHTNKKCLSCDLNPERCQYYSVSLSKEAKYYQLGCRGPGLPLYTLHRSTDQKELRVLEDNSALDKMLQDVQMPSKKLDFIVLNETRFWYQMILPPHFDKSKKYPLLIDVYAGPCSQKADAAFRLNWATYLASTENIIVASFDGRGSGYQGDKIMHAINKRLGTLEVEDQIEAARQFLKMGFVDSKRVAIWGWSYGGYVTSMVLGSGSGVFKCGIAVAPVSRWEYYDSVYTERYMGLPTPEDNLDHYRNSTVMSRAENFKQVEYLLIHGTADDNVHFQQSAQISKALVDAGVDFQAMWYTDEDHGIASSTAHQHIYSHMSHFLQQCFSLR
row,SMILES,inhibition [%]
1,CC/N=C(\S)Nn1c(=O)c(=O)[nH]c2ccccc21,40.1
2,Cc1ccccc1S(=O)(=O)NC(=O)Nn1c(=O)c(=O)[nH]c2cc([N+](=O)[O-])ccc21,79.1
3,Cc1ccc(S(=O)(=O)NC(=O)Nn2c(=O)c(=O)[nH]c3ccccc32)cc1,12.3
4,O=C(Nc1ccccc1)Nn1c(=O)c(=O)[nH]c2cc([N+](=O)[O-])ccc21,3.6
5,O=c1[nH]c2cc(Cl)c(Cl)cc2n(NC(=S)Nc2ccccc2)c1=O,50
6,O=C(Nc1cccc(Cl)c1)Nn1c(=O)c(=O)[nH]c2cc([N+](=O)[O-])ccc21,6.6
7,O=C(Nn1c(=O)c(=O)[nH]c2cc([N+](=O)[O-])ccc21)NS(=O)(=O)c1ccccc1,57.2
8,O=C(Nn1c(=O)c(=O)[nH]c2cc(Cl)c(Cl)cc21)NS(=O)(=O)c1ccccc1,23.7
9,Cc1ccc(S(=O)(=O)NC(=O)Nn2c(=O)c(=O)[nH]c3cc(Cl)c(Cl)cc32)cc1,21
10,O=C(Nn1c(=O)c(=O)[nH]c2cc([N+](=O)[O-])ccc21)NS(=O)(=O)c1ccc(Cl)cc1,66.8
11,Cc1ccc(NC(=O)Nn2c(=O)c(=O)[nH]c3cc([N+](=O)[O-])ccc32)cc1,1
12,Cc1ccccc1S(=O)(=O)NC(=O)Nn1c(=O)c(=O)[nH]c2cc(Cl)c(Cl)cc21,10.4
13,O=c1[nH]c2ccccc2n(NC(=S)Nc2ccccc2)c1=O,26.5
14,Cc1ccccc1S(=O)(=O)NC(=O)Nn1c(=O)c(=O)[nH]c2ccccc21,12.3
15,O=C(NC(=O)c1ccccc1)Nn1c(=O)c(=O)[nH]c2ccccc21,13
16,O=c1[nH]c2ccccc2n(NC(=S)NCc2ccccc2)c1=O,41.5
17,O=C(Nc1ccc(F)cc1F)Nn1c(=O)c(=O)[nH]c2cc([N+](=O)[O-])ccc21,5.1
18,Cc1ccccc1S(=O)(=O)NC(=O)Nn1c(=O)c(=O)[nH]c2cc(Cl)ccc21,26.4
19,O=c1[nH]c2ccccc2n(NC(=S)Nc2cccc(Cl)c2)c1=O,32.1
20,O=C(NC(=S)Nn1c(=O)c(=O)[nH]c2cc(Cl)c(Cl)cc21)c1ccccc1,20.5
21,Cc1ccc(S(=O)(=O)NC(=O)Nn2c(=O)c(=O)[nH]c3cc(Cl)ccc32)cc1,20.5
22,Cc1ccc(S(=O)(=O)NC(=O)Nn2c(=O)c(=O)[nH]c3cc([N+](=O)[O-])ccc32)cc1,48
23,O=C(NC(=O)c1ccccc1)Nn1c(=O)c(=O)[nH]c2cc([N+](=O)[O-])ccc21,72.2
24,O=C(Nn1c(=O)c(=O)[nH]c2cc(Cl)ccc21)NS(=O)(=O)c1ccccc1,17.3
25,O=C(NC(=O)c1ccccc1)Nn1c(=O)c(=O)[nH]c2cc(Cl)ccc21,14.8
26,O=C(Nn1c(=O)c(=O)[nH]c2ccccc21)NS(=O)(=O)c1ccccc1,14.1
